Values belong to the molecule of their own block, whether it stands above or below them.
How the values were obtained:
Cia1 = conditions: via C-terminal tryptophan; ref [26]; cited from earlier work
[1] = Melting temperature by Thermofluor; type: physicochemical, Homo sapiens; conditions: R65W vs WT HsCia1
HsCia2a = assay: Affinity copurification of HsCia1 with HsCia2a; type: binding, Homo sapiens; conditions: strep-tagged HsCia1 bait, HsCia2a prey
Summary of the method: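 Recombinant human Cia1, wild-type or R65A variant, carries the strep tag as bait. Human Cia2a is the prey. Copurified proteins are compared between the two bait forms. Uncropped gels, including input samples and controls, accompany the analysis.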

CtCia1-Cia2 = assay: Affinity copurification of ScMet18 with CtCia1-Cia2; type: binding, Chaetomium thermophilum

Molecule: Viperin: CIA client
binding to Cia1 (Cia1): binds Cia1 via Viperin’s C-terminal tryptophan

Molecule: Hs R65WCia1: human Cia1 pathogenic variant implicated in a fatal neuromuscular disorder
thermostability of HsCia1 [1]: without impacting Cia1’s thermostability
thermostability of HsCia1 ([1]; listed as R65W HsCia1): did not affect the stability of HsCia1 in vitro
interaction with HsCia2a (HsCia2a): strongly disrupted

binding to CtCia1-Cia2 (CtCia1-Cia2): can bind to CtCia1-Cia2
B1: ScMet18: S. cerevisiae Met18 with N-terminal His6-SUMO tag (protein)
chain: MTPDELNSAVVTFMANLNIDDSKANETASTVTDSIVHRSIKLLEVVVALKDYFLSENEVERKKALTCLTTILAKTPKDHLSKNECSVIFQFYQSKLDDQALAKEVLEGFAALAPMKYVSINEIAQLLRLLLDNYQQGQHLASTRLWPFKILRKIFDRFFVNGSSTEQVKRINDLFIETFLHVANGEKDPRNLLLSFALNKSITSSLQNVENFKEDLFDVLFCYFPITFKPPKHDPYKISNQDLKTALRSAITATPLFAEDAYSNLLDKLTASSPVVKNDTLLTLLECVRKFGGSSILENWTLLWNALKFEIMQNSEGNENTLLNPYNKDQQSDDVGQYTNYDACLKIINLMALQLYNFDKVSFEKFFTHVLDELKPNFKYEKDLKQTCQILSAIGSGNVEIFNKVISSTFPLFLINTSEVAKLKLLIMNFSFFVDSYIDLFGRTSKESLGTPVPNNKMAEYKDEIIMILSMALTRSSKAEVTIRTLSVIQFTKMIKMKGFLTPEEVSLIIQYFTEEILTDNNKNIYYACLEGLKTISEIYEDLVFEISLKKLLDLLPDCFEEKIRVNDEENIHIETILKIILDFTTSRHILVKESITFLATKLNRVAKISKSREYCFLLISTIYSLFNNNNQNENVLNEEDALALKNAIEPKLFEIITQESAIVSDNYNLTLLSNVLFFTNLKIPQAAHQEELDRYNELFISEGKIRILDTPNVLAISYAKILSALNKNCQFPQKFTVLFGTVQLLKKHAPRMTETEKLGYLELLLVLSNKFVSEKDVIGLFDWKDLSVINLEVMVWLTKGLIMQNSLESSEIAKKFIDLLSNEEIGSLVSKLFEVFVMDISSLKKFKGISWNNNVKILYKQKFFGDIFQTLVSNYKNTVDMTIKCNYLTALSLVLKHTPSQSVGPFINDLFPLLLQALDMPDPEVRVSALETLKDTTDKHHTLITEHVSTIVPLLLSLSLPHKYNSVSVRLIALQLLEMITTVVPLNYCLSYQDDVLSALIPVLSDKKRIIRKQCVDTRQVYYELGQIPFE
modifications: left off: His6, N-terminal, state not stated | SUMO, N-terminal, state not stated

Reference: PMC11974842 (bioRxiv, 2025)
